In PMC10230191 (RSC Advances, 2023):

Columns and labels:
HBV = test: Anti-HBV assay in HBV-producing HepG2 2.2.15 cells; assay type: cell-based, hepatitis B virus; conditions: for EC50: Hepatitis B virus, HepG2 2.2.15, 336 h, read-out: EC50 (nM) against HBV
Procedure, shortened: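 […] cells seeded at 4 × 10^3 per well with a range of test-compound concentrations; medium and compound renewed on days 3 and 7. On day 14, total cellular DNA was extracted and HBV genomes quantified by real-time PCR (95 °C 10 min; 50 cycles of 95 °C 10 s, 60 °C 1 min). Copies were derived from CT against 10-fold HBV plasmid dilutions, compared with no-compound controls, and EC50 was obtained by linear forecast.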

[1] = Cytotoxicity in HepG2.2.15 cells; assay type: cell-based; conditions: human
Procedure, shortened: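 Cells plated at 2 × 10^3 per well, exposed continuously to test compound for 14 days; viable cells counted by CCK-8 relative to no-compound controls to give CC50.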

Row | Compound | times lower anti-HBV activity compared to compound (E)-6 (HBV; HepG2 2.2.15 cells, relative to (E)-6) | EC50 (HBV) | CC50 at 14 days [1]
1 | N#C[C@]1(CO)/C(=C/F)[C@@H](n2cnc3c(=O)[nH]c(N)nc32)C[C@@H]1O [(Z)-6, (1S,3S,5S,Z)-3-(2-Amino-6-oxo-1,6-dihydro-9H-purin-9-yl)-2-(fluoromethylene)-5-hydroxy-1-(hydroxymethyl)cyclopentane-1-carbonitrile] | ~500 times | 585 ± 358 nM | > 100000 nM
2 | C=C1[C@H](CO)[C@@H](O)C[C@@H]1n1cnc2c(=O)[nH]c(N)nc21 [Compound 1, entecavir, reference compound] | – | 2.3 ± 0.6 nM | 63000 nM
3 | N#C[C@]1(CO)O[C@@H](n2cnc3c(=O)[nH]c(N)nc32)C[C@@H]1O [Compound 2, 4′-cyano-deoxyguanosine, reference compound] | – | 0.3 ± 0.1 nM | 3000 ± 200 nM
4 | N#C[C@]1(CO)/C(=C\F)[C@@H](n2cnc3c(=O)[nH]c(N)nc32)C[C@@H]1O [Compound (E)-6, (1S,3S,5S,E)-3-(2-Amino-6-oxo-1,6-dihydro-9H-purin-9-yl)-2-(fluoromethylene)-5-hydroxy-1-(hydroxymethyl)cyclopentane-1-carbonitrile] | – | 1.2 ± 0.7 nM | 93000 nM
